Our source for the Kd, IC50 and Activity values is ChEMBL document CHEMBL1781980, “Structure-activity relationship studies to probe the phosphoprotein binding site on the carboxy terminal domains of the breast cancer susceptibility gene 1” (J Med Chem, 2011).

Calls of active or inactive are those of the source. No cut-off for these calls is given here. Non-standard residues stand in square brackets, D forms with d. Residues, ends and D or L forms follow the SMILES beside them. pS = N[C@@H](COP(=O)(O)O)C(=O)O

In test [1] the target is T1, Breast cancer type 1 susceptibility protein (Homo sapiens, UniProt P38398). As to the kind of experiment: Binding affinity to BRCA1 by isothermal titration calorimetric assay. In outline: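 Direct ITC titration at 25°C. Protein dialyzed three times (2 h each) into 50mM KH2PO4 pH = 7.2; final dialysate used for reference cell and to dissolve peptides. Peptides (100 – 400 μM) in syringe, protein (10 – 20 μM) in cell; 3 μL first injection then 29 × 10 μL every 3 minutes, stirred at 307 rpm. Peptide-into-buffer dilution curves collected; Kd and ΔG, ΔH, ΔS derived.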
Background: In ITC the heat of successive injections is recorded.

The target in test [2] is T1, Breast cancer type 1 susceptibility protein. Description: Inhibition of BRCA1 by fluorescence polarization assay. The essentials: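 Competitive fluorescence polarization assay. Peptides titrated into a mixture of BRCT protein (1000 nM) and fluorescently labeled tetrapeptide (100 nM). Polarization and fluorescence read on a plate reader. IC50 values obtained by non-linear least square fitting.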
Target sequence in this assay (P38398 whole entry): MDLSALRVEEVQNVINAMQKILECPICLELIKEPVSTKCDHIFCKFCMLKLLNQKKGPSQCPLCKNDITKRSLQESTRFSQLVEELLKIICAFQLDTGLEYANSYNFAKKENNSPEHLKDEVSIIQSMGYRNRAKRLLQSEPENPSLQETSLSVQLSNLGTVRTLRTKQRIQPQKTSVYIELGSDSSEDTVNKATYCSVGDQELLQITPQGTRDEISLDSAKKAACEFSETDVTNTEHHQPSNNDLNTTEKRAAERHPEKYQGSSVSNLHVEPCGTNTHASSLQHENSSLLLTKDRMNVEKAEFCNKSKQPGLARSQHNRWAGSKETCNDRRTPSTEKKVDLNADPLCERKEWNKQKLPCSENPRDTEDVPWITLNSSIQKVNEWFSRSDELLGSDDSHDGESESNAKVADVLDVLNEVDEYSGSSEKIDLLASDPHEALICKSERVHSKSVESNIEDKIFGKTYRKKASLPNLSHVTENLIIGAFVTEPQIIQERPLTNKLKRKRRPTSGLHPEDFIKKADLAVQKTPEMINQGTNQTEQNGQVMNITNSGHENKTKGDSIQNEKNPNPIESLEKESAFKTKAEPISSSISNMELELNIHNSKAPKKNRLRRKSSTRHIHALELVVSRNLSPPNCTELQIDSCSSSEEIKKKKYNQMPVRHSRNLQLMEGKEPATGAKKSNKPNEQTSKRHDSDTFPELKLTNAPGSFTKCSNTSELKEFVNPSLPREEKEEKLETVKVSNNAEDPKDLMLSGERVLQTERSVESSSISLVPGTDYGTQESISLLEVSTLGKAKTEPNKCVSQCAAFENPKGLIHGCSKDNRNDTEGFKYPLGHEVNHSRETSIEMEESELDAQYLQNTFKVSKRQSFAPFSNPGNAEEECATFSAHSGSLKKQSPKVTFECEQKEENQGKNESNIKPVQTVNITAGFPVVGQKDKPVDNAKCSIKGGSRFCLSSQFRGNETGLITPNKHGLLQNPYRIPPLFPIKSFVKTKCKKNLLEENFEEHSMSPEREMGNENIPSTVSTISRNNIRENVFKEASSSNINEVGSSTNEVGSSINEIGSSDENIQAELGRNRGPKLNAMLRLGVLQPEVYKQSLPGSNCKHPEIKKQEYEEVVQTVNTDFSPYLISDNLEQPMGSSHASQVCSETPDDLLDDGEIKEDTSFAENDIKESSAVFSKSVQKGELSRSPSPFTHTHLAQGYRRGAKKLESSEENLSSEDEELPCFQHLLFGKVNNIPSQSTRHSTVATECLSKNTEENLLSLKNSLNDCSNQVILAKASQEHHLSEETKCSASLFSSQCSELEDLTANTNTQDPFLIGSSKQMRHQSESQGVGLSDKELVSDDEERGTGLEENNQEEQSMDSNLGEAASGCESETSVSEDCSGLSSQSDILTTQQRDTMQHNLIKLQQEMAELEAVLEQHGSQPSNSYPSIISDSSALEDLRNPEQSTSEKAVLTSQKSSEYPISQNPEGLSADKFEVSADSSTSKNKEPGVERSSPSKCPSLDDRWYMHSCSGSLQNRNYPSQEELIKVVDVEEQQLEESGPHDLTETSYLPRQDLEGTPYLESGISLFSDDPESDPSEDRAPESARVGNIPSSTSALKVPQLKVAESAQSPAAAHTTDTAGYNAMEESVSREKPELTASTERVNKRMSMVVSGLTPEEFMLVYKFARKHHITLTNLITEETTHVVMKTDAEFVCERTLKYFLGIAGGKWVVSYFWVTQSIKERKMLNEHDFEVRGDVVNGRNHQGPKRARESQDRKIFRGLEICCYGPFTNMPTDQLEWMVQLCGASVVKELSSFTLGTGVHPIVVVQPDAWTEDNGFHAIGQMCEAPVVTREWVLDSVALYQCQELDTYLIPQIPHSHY
On the technique in general: Polarisation of emitted light reports the rotation of a fluorescent probe.

Take `CC(=O)N[C@@H](CO)C(=O)N[C@@H](CCCNC(=N)N)C(=O)N[C@@H](CO)C(=O)N[C@H](C(=O)N[C@@H](COP(=O)(O)O)C(=O)N1CCC[C@H]1C(=O)N[C@H](C(=O)N[C@@H](Cc1ccccc1)C(=O)N[C@@H](CC(N)=O)C(=O)N[C@@H](CCCCN)C(N)=O)[C@@H](C)O)[C@@H](C)O`: in test [1], the dissociation constant (Kd) (commonly the free concentration of one partner at which half of the binding sites on the other are occupied at equilibrium, for simple one-to-one binding) is 440 nM.

Turning to `CC[C@H](C)[C@H](N)C(=O)N[C@@H](CO)C(=O)N[C@@H](CCCNC(=N)N)C(=O)N[C@@H](CO)C(=O)N[C@H](C(=O)N[C@@H](COP(=O)(O)O)C(=O)N1CCC[C@H]1C(=O)N[C@H](C(=O)N[C@@H](Cc1ccccc1)C(=O)N[C@@H](CC(N)=O)C(=O)N[C@@H](CCCCN)C(=O)N[C@@H](CCC(N)=O)C(=O)N[C@H](C(=O)O)[C@@H](C)O)[C@@H](C)O)[C@@H](C)O`, the Kd in test [1] turned out to be 410 nM.

On to `CC(=O)N[C@@H](CCC(=O)O)C(=O)N1CCC[C@H]1C(=O)N[C@H](C(=O)N[C@@H](Cc1ccccc1)C(N)=O)[C@@H](C)O` (Ac-EPTF-NH2), for which the IC50 (as a rule, the concentration at which inhibition is half-maximal) in test [2] was greater than 250000 nM.

`CC(=O)N[C@@H](COP(=O)(O)O)C(=O)N1CCC[C@H]1C(=O)N[C@H](C(=O)N[C@@H](Cc1ccccc1)C(N)=O)[C@@H](C)O` (Ac-[pS]PTF-NH2): the outcome in test [1] was Active.

For the molecule `CC(=O)N[C@@H](COP(=O)(O)O)C(=O)N1CCC[C@H]1C(=O)N[C@H](C(=O)N[C@@H](Cc1ccccc1)C(N)=O)C(C)C` (Ac-[pS]PVF-NH2), in test [1], the outcome was Active.

In the case of `CC(=O)N[C@@H](COP(=O)(O)O)C(=O)N1CCC[C@H]1C(=O)N[C@H](C(=O)N[C@@H](Cc1ccccc1)C(=O)O)C(C)C` (Ac-[pS]PVF-OH), the outcome in test [1] was Active.
